One data set concerns Poliovirus 3. Briefly: Antiviral activity against Poliovirus 3 infected in human HeLa-RW cells assessed as protection against virus-induced cytopathic effect after 3 to 4 days by crystal violet staining-based spectrophotometric method. Format: functional, cell-based. To be noted: Enterovirus C. Put shortly: (§1)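 HeLa-RW cells grown in DMEM with penicillin, streptomycin, glutamine and 10% FBS. They were infected at a low MOI pre-set to give full CPE in 3-4 days. Compound in DMSO was added as serial 2-fold dilutions (7 points), each in triplicate. When control CPE was maximal, cells were fixed with 4% formaldehyde, stained with 0.25% crystal violet and read at OD590. EC50 came from a four-parameter or sigmoidal fit.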
A general note: Protection from cytopathic effect is a common read-out in antiviral testing.

The test system of the next data set is Enterovirus A71. The experiment in a line: Antiviral activity against Enterovirus A71 infected in monkey LLC-MK2 cells assessed as protection against virus-induced cytopathic effect after 3 to 4 days by crystal violet staining-based spectrophotometric method. To be noted: Enterovirus A. Format: functional, cell-based. Put shortly:
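EV-A71 was tested in LLC-MK2 cells grown in DMEM with 10% FBS, penicillin, streptomycin and glutamine, at a low MOI preset to give full CPE in 3–4 days. Compound was dissolved in DMSO and diluted 2-fold, in triplicate. Cells were fixed with formaldehyde when control CPE was maximal, then stained with crystal violet and read at OD590. EC50 came from a 7-point four-parameter or sigmoidal fit.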

Data set [1] in a line: Selectivity index, ratio of CC50 for human HeLa-RW cells to EC50 for Coxsackievirus B3. Format: toxicity. To be noted: read-out: Ratio CC50/EC50. The procedure, abridged:
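HeLa-RW cells in DMEM with 10% FBS were used for both arms. For EC50, cells were infected with CVB3-H3 at a low MOI giving full CPE in 3–4 days and exposed to 2-fold compound dilutions, in triplicate, with a 7-point fit. For CC50, uninfected cells got 2-fold dilutions for the same period. Both arms were fixed, crystal violet-stained and read at OD590.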

Another data set concerns Coxsackievirus B3. The experiment in a line: Antiviral activity against Coxsackievirus B3 infected in human HeLa-RW cells assessed as protection against virus-induced cytopathic effect after 3 to 4 days by crystal violet staining-based spectrophotometric method. In kind it is functional, cell-based. To be noted: Enterovirus B. The procedure, abridged:
as §1

A short description of data set [2]: Selectivity index, ratio of CC50 for monkey LLC-MK2 cells to EC50 for Enterovirus A71. In kind it is toxicity. To be noted: read-out: Ratio CC50/EC50. Put shortly: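 LLC-MK2 cells in DMEM with 10% FBS were used for both arms. For EC50, cells were infected with EV-A71 at a low MOI giving full CPE in 3–4 days and exposed to 2-fold compound dilutions, in triplicate. For CC50, uninfected cells got 2-fold dilutions for the same period. Both arms were formaldehyde-fixed, crystal violet-stained and read at OD590.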

In another data set the test system is Poliovirus 1. Briefly: Antiviral activity against Poliovirus 1 infected in human HeLa-RW cells assessed as protection against virus-induced cytopathic effect after 3 to 4 days by crystal violet staining-based spectrophotometric method. In kind it is functional, cell-based. To be noted: Enterovirus C. Put shortly:
as §1

Another data set has as its system LLC-MK2. Briefly: Cytotoxicity against monkey LLC-MK2 cells after 3 to 4 days by crystal violet staining-based spectrophotometric method. In kind it is cell-based, Macaca mulatta. To be noted: rhesus monkey. The procedure, abridged: (§2)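 Uninfected cells (HeLa-RW or LLC-MK2, in DMEM with penicillin, streptomycin, glutamine and 10% FBS) were exposed to serial 2-fold compound dilutions for the same period as the CPE assay. They were then fixed with formaldehyde, stained with crystal violet and read by OD590 spectrophotometry to derive CC50. Values are means ± s.d. of 3 experiments, or the average of triplicates in one.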

Data set [3] is described as follows: Cytotoxicity against human HeLa-RW cells after 3 to 4 days by crystal violet staining-based spectrophotometric method. Format: cell-based. Put shortly:
as §2

Data set [4] is described as follows: Selectivity index, ratio of CC50 for human HeLa-RW cells to EC50 for Poliovirus 1. Format: toxicity. To be noted: read-out: Ratio CC50/EC50. Put shortly:
(§3)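 HeLa-RW cells grown in DMEM with penicillin, streptomycin, glutamine and 10% FBS were infected at a low MOI chosen to give full CPE in 3-4 days. Serial 2-fold compound dilutions from DMSO stocks were tested in triplicate. When control CPE was maximal, cells were formaldehyde-fixed, crystal violet-stained and read at OD590. EC50 came from a 7-point curve. CC50 used uninfected cells over the same period.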

Data set [5] is described as follows: Selectivity index, ratio of CC50 for human HeLa-RW cells to EC50 for Poliovirus 3. In kind it is toxicity. To be noted: read-out: Ratio CC50/EC50. Put shortly: as §3

One may read the EC50 as the concentration giving half of the maximal effect. The term CC50 denotes the concentration giving 50% cytotoxicity.

Some results are limits rather than exact numbers.

On to `CC(C)n1ncc2c(C(=O)Nc3cc(C(N)=O)ccc3F)cc(-c3cccs3)nc21`, for which the EC50 in the data set on Poliovirus 3 was 5 µM; in the data set on Enterovirus A71, 0.5 µM; with Coxsackievirus B3, 0.8 µM; in the data set on Poliovirus 1, 5 µM. Further, the selectivity ratio in data set [1] came to 23.5; in data set [2] it was 50; in [4], 3.8; in data set [5], 3.8. Further, the CC50 in the data set on LLC-MK2 is 25 µM; in data set [3] (hela-rw), 18.8 µM.

As for `CC(C)n1ncc2c(C(=O)Nc3cc(S(N)(=O)=O)ccc3F)cc(-c3cccs3)nc21`, the EC50 with Poliovirus 3 stood at 6.3 µM; in the data set with Enterovirus A71 it was 0.5 µM; with Coxsackievirus B3, 0.7 µM; in the data set on Poliovirus 1, 6.3 µM. For the same compound, the selectivity ratio in data set [1] turned out to be 25.7; in data set [2], 50; in [4] it was 2.9; in [5], 2.9. In addition, the CC50 with LLC-MK2 turned out to be 25 µM; in data set [3] (hela-rw) it was 18 µM.

As for `CC(C)n1ncc2c(C(=O)Nc3ccccc3F)cc(-c3cccs3)nc21`, the concentration for a half-maximal effect (EC50) in the data set on Poliovirus 3 was determined as 7 µM; in the data set with Enterovirus A71, 2.3 µM; in the data set with Coxsackievirus B3, 1.4 µM; in the data set with Poliovirus 1 it was 7 µM. Further, the selectivity ratio in [1] is 8.9; in data set [2], 21.7; in [4], 1.8; in [5], 1.8. Also, the 50% cytotoxic concentration (CC50) with LLC-MK2 worked out at 50 µM; in data set [3] (hela-rw) it was 12.5 µM.

As for `CC(C)n1ncc2c(C(=O)Nc3cncnc3)cc(-c3cccs3)nc21`, the EC50 in the data set with Poliovirus 3 worked out at 10 µM; with Enterovirus A71, 0.4 µM; in the data set on Coxsackievirus B3 it was 0.7 µM; in the data set on Poliovirus 1, 10 µM. Further, the selectivity ratio came to 25.7 in data set [1], 50 in [2], 1.8 in data set [4] and 1.8 in [5]. The CC50 in the data set with LLC-MK2 was 20 µM; in [3] (hela-rw), 18 µM.

In the case of `CC(C)n1ncc2c(C(=O)Nc3cccc(F)c3F)cc(-c3cccs3)nc21`, the concentration giving a half-maximal response (EC50) with Poliovirus 3 was over 25 µM; in the data set on Enterovirus A71 it was 3 µM; in the data set on Coxsackievirus B3, 2.7 µM; in the data set on Poliovirus 1 it was over 25 µM. Also, the selectivity ratio in data set [1] is over 74.1; in data set [2] it was 25. Besides, the CC50 was 75 µM with LLC-MK2 and over 200 µM in data set [3] (hela-rw).

On to `CC(C)n1ncc2c(C(=O)N3CCc4cc(F)ccc43)cc(-c3cccs3)nc21`, for which the EC50 in the data set on Poliovirus 3 was 10 µM; with Enterovirus A71 it was 1.3 µM; with Coxsackievirus B3, 1.9 µM; with Poliovirus 1, 10 µM. For the same compound, the selectivity ratio in data set [1] is 9.9; in data set [2], over 153; in data set [4], 1.9; in data set [5], 1.9. The CC50 is over 200 µM in the data set with LLC-MK2 and 18.8 µM in data set [3] (hela-rw).

Regarding `CC(C)n1ncc2c(C(=O)Nc3ccccn3)cc(C3CC3)nc21`, the EC50 with Poliovirus 3 was over 25 µM; with Enterovirus A71 it was 4.7 µM; with Coxsackievirus B3 it was 4.7 µM; with Poliovirus 1, over 25 µM. The selectivity ratio in [1] and in data set [2] was 5.3 each time. For the same compound, the CC50 (in the data set with LLC-MK2; in data set [3] (hela-rw)) was 25 µM each time.

`CC(C)n1ncc2c(C(=O)Nc3ccc(F)cn3)cc(-c3cccs3)nc21`: the EC50 with Poliovirus 3 was over 10 µM; in the data set on Enterovirus A71, 1.2 µM; in the data set with Coxsackievirus B3, 0.7 µM; in the data set with Poliovirus 1 it was over 10 µM. Moreover, the results for the selectivity ratio in data set [1] and in data set [2] were 53.6 and over 167, respectively. In addition, the CC50 in the data set on LLC-MK2 was over 200 µM; in data set [3] (hela-rw), 37.5 µM.

Turning to `CC(C)n1ncc2c(C(=O)Nc3cccc(C(N)=O)c3)cc(-c3cccs3)nc21`, the EC50 is 6.3 µM in the data set with Poliovirus 3, 0.8 µM with Enterovirus A71, 0.7 µM in the data set on Coxsackievirus B3 and 6.3 µM in the data set with Poliovirus 1. Also, the selectivity ratio in data set [1] was found to be 25.7; in [2], 31.3; in [4], 2.9; in data set [5], 2.9. Further, the CC50 in the data set with LLC-MK2 was 25 µM; in data set [3] (hela-rw), 18 µM.

On to `CC(C)n1ncc2c(C(=O)Nc3cccnc3)cc(-c3cccs3)nc21`, for which the EC50 was determined as 10 µM in the data set with Poliovirus 3, 0.5 µM with Enterovirus A71, 0.4 µM in the data set with Coxsackievirus B3 and 10 µM with Poliovirus 1. The selectivity ratio in data set [1] was 62.5; in data set [2] it was over 400; in [4], 2.5; in data set [5] it was 2.5. The figures for the CC50 (in the data set with LLC-MK2; in data set [3] (hela-rw)) were over 200 µM and 25 µM, respectively.

For the compound `CC(C)n1ncc2c(C(=O)Nc3c(F)cc(F)cc3F)cc(-c3cccs3)nc21`, the EC50 with Poliovirus 3 is over 25 µM; with Enterovirus A71, 3 µM; with Coxsackievirus B3 it was 1.8 µM; with Poliovirus 1, over 25 µM. Besides, the selectivity ratio in [1] is over 111; in data set [2], over 66.7. The CC50 (in the data set with LLC-MK2; in [3] (hela-rw)) was over 200 µM in each case.

As to `CC(C)n1ncc2c(C(=O)Nc3c(F)cccc3F)cc(-c3cccs3)nc21`, the EC50 is over 25 µM with Poliovirus 3, 3.4 µM with Enterovirus A71, 3.2 µM in the data set on Coxsackievirus B3 and over 25 µM in the data set on Poliovirus 1. The selectivity ratio in [1] is over 62.5; in [2], over 58.8. The CC50 (with LLC-MK2; in data set [3] (hela-rw)) was over 200 µM in each case.

For `CC(C)n1ncc2c(C(=O)Nc3ccncn3)cc(-c3cccs3)nc21`, the concentration giving a half-maximal response (EC50) is over 10 µM in the data set with Poliovirus 3, 0.5 µM with Enterovirus A71, 0.6 µM in the data set on Coxsackievirus B3 and over 10 µM in the data set with Poliovirus 1. Besides, the selectivity ratio is 33.3 in data set [1] and 100 in data set [2]. Further, the figures for the CC50 (in the data set on LLC-MK2; in data set [3] (hela-rw)) were 50 µM and 20 µM, respectively.

With `CC(C)n1ncc2c(C(=O)Nc3cccc(S(N)(=O)=O)c3)cc(-c3cccs3)nc21`, the EC50 in the data set on Poliovirus 3 was determined as 5 µM; in the data set with Enterovirus A71, 1.3 µM; in the data set on Coxsackievirus B3, 1.3 µM; with Poliovirus 1 it was 5 µM. The selectivity ratio in [1] worked out at 167; in [2] it was 19.2; in data set [4], 10; in data set [5], 10. Moreover, the values for the CC50 (with LLC-MK2; in data set [3] (HeLa-RW cells)) were 25 µM and 50 to 200 µM, respectively.

In the case of `CC(C)n1ncc2c(C(=O)Nc3ccc(F)cc3)cc(-c3ccsc3)nc21`, the EC50 in the data set with Poliovirus 3 was over 25 µM; with Enterovirus A71, 1.4 µM; with Coxsackievirus B3, 1.3 µM; in the data set on Poliovirus 1, over 25 µM. The selectivity ratio in [1] was 19.2; in [2], over 143. The cytotoxic concentration (CC50) is over 200 µM in the data set on LLC-MK2 and 25 µM in data set [3] (hela-rw).

Source of the values: ChEMBL document CHEMBL4024801, “Synthesis and Structure-Activity Relationship (SAR) Studies of Novel Pyrazolopyridine Derivatives as Inhibitors of Enterovirus Replication” (J Med Chem, 2018).
